Measurements taken from ChEMBL document CHEMBL4411287, “Discovery and optimization of a series of 3-substituted indazole derivatives as multi-target kinase inhibitors for the treatment of lung squamous cell carcinoma” (Eur J Med Chem, 2019).

Assays:
[1] = biological target: Tyrosine-protein kinase ABL1 (Homo sapiens) (UniProt P00519); test: Inhibition of ABL (unknown origin) at 1000 nM relative to control
[2] = biological target: Epidermal growth factor receptor (Homo sapiens) (UniProt P00533); test: Inhibition of EGFR (unknown origin) at 1000 nM relative to control
In short: (§1)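 Purified recombinant kinase domains run in ELISA on precoated poly(Glu,Tyr) 4:1 (20 µg/mL) with 10 µM ATP in 50 mM HEPES pH 7.4, 50 mM MgCl2, 0.5 mM MnCl2, 0.2 mM Na3VO4, 1 mM DTT; 1% DMSO control; 60 min at 37 °C. Phosphotyrosine read by PY99 antibody, HRP anti-mouse IgG, OPD/H2O2 at 490 nm; inhibition = [1−A490/A490control]×100%; two separate experiments.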

[3] = biological target: Fibroblast growth factor receptor 4 (Homo sapiens) (UniProt P22455); test: Inhibition of FGFR4 (unknown origin) at 1000 nM relative to control; in short: as §1
[4] = biological target: Tyrosine-protein kinase JAK1 (Homo sapiens) (UniProt P23458); test: Inhibition of JAK1 (unknown origin) at 100 nM relative to control; in short: as §1
[5] = biological target: Mitogen-activated protein kinase 3 (Homo sapiens) (UniProt P27361); test: Inhibition of ERK1 (unknown origin) at 10 nM relative to control
[6] = system: T1, Discoidin domain-containing receptor 2 (Homo sapiens), Q16832 [I638F]; test: Inhibition of DDR2 I638F mutant phosphorylation in human NCI-H2286 cells after 2 hrs by Western blot analysis; type: cell-based
T1 sequence (whole entry): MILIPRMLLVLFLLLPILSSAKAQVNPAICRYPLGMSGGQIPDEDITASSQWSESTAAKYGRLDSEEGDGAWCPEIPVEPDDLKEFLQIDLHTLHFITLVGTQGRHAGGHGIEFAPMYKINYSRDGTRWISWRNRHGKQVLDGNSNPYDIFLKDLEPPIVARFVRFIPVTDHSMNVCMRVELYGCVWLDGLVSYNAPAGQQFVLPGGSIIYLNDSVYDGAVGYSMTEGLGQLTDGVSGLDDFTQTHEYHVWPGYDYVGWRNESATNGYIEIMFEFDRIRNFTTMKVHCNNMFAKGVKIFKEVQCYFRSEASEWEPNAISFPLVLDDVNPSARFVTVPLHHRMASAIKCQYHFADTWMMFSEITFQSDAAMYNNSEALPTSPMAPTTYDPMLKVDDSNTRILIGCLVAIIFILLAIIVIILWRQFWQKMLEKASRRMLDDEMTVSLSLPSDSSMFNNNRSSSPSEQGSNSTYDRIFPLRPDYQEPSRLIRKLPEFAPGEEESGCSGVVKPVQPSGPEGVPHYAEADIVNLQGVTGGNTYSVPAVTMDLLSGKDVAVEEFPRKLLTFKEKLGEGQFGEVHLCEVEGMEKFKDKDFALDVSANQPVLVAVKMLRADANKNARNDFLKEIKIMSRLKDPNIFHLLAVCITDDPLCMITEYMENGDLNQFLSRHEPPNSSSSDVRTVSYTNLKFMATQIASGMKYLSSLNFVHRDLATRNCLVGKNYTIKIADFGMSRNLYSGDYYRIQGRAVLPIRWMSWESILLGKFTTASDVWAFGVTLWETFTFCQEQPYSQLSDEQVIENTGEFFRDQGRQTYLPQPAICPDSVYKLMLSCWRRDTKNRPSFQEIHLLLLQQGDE
In short: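 NCI-H2286 cells exposed to compound for 2 h at 37 °C and lysed in SDS sample buffer. Lysates run on 10% SDS-PAGE and blotted to nitrocellulose. Membranes probed for phospho- and total DDR2, ERK and Akt, with GAPDH as loading control, and detected by HRP secondary antibody and enhanced chemiluminescence.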

NCI-H716 = test: Antiproliferative activity against FGFR2 amplified human NCI-H716 cells after 72 hrs by CCK8 assay; type: functional, cell-based; settings: NCI-H716, 72 h
In short: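 Cells seeded at low density in growth medium and compounds added the next day. Incubated 72 h, then proliferation read by sulforhodamine B, MTT or CCK-8. IC50 obtained by four-parameter concentration-response curve fitting.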

Tyrosine-protein kinase JAK1 (Homo sapiens), sequence (P23458 whole entry): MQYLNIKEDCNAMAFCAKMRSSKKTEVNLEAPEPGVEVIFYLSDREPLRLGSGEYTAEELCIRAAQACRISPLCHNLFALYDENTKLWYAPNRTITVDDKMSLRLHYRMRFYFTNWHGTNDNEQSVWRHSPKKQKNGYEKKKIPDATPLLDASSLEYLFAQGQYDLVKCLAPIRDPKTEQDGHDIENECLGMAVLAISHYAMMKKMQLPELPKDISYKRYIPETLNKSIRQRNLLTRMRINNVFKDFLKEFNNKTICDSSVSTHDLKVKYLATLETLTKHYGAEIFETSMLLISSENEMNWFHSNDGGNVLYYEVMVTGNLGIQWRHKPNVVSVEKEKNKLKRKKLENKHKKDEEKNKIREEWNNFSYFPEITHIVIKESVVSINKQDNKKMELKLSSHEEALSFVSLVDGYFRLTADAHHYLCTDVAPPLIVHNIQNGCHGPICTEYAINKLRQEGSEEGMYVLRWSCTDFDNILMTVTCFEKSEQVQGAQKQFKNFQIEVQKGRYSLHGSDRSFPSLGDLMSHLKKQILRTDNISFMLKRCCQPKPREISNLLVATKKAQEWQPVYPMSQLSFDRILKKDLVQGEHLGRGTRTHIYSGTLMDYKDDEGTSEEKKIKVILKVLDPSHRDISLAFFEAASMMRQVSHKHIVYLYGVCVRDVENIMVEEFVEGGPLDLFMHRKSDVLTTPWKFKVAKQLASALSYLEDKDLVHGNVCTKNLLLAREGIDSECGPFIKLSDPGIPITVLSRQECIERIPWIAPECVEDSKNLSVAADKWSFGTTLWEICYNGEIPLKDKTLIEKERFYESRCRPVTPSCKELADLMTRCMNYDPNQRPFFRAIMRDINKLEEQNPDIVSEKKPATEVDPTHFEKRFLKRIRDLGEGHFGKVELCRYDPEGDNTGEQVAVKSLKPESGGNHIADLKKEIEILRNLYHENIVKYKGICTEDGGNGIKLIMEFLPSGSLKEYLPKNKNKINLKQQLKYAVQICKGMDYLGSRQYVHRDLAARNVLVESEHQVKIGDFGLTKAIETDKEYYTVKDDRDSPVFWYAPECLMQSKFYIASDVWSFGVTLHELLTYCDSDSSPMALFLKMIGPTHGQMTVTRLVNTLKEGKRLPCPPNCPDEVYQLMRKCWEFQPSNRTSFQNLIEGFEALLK
Mitogen-activated protein kinase 3 (Homo sapiens), sequence (P27361 whole entry, the tested form may be a part): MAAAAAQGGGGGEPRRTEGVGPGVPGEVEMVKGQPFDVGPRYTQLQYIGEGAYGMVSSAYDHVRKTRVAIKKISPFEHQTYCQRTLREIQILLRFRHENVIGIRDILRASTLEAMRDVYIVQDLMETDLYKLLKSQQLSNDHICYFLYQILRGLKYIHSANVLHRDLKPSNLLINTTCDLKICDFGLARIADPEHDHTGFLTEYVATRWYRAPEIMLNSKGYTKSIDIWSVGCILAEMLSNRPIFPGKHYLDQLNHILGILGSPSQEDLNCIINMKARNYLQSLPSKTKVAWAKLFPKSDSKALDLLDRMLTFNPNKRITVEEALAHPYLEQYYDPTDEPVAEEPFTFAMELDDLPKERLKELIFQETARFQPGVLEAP
Epidermal growth factor receptor (Homo sapiens), sequence (P00533 whole entry, the tested form may be a part): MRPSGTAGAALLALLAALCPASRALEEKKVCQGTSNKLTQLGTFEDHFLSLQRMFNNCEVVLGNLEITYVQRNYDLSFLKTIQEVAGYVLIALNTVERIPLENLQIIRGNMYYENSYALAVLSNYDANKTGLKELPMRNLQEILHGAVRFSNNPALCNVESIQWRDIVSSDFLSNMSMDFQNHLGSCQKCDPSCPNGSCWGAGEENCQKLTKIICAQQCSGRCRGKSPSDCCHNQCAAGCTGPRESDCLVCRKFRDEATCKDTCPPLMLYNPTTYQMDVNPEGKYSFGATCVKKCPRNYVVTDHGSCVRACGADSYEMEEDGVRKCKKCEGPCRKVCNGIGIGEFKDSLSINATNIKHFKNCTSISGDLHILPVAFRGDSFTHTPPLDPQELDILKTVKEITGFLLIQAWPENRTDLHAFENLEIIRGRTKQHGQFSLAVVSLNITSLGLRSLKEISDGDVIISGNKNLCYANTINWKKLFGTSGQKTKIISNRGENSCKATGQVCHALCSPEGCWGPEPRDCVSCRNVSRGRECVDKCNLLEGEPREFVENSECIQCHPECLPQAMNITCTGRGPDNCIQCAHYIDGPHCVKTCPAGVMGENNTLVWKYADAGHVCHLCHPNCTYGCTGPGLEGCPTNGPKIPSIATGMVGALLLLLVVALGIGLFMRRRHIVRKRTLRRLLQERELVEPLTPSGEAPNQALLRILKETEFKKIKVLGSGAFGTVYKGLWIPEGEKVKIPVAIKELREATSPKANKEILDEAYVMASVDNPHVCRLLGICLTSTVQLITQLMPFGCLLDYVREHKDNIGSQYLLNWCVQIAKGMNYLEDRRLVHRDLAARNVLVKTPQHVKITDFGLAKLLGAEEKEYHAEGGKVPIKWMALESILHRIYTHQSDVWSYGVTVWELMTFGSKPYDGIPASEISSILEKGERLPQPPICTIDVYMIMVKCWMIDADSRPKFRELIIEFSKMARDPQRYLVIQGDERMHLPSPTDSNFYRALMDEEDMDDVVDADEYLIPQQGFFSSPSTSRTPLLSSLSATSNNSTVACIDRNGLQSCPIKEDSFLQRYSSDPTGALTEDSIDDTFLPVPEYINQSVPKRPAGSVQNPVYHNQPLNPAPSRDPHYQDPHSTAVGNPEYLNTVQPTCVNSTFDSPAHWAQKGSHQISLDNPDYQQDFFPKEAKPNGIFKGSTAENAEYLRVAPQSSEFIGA
Tyrosine-protein kinase ABL1 (Homo sapiens), sequence (P00519 whole entry): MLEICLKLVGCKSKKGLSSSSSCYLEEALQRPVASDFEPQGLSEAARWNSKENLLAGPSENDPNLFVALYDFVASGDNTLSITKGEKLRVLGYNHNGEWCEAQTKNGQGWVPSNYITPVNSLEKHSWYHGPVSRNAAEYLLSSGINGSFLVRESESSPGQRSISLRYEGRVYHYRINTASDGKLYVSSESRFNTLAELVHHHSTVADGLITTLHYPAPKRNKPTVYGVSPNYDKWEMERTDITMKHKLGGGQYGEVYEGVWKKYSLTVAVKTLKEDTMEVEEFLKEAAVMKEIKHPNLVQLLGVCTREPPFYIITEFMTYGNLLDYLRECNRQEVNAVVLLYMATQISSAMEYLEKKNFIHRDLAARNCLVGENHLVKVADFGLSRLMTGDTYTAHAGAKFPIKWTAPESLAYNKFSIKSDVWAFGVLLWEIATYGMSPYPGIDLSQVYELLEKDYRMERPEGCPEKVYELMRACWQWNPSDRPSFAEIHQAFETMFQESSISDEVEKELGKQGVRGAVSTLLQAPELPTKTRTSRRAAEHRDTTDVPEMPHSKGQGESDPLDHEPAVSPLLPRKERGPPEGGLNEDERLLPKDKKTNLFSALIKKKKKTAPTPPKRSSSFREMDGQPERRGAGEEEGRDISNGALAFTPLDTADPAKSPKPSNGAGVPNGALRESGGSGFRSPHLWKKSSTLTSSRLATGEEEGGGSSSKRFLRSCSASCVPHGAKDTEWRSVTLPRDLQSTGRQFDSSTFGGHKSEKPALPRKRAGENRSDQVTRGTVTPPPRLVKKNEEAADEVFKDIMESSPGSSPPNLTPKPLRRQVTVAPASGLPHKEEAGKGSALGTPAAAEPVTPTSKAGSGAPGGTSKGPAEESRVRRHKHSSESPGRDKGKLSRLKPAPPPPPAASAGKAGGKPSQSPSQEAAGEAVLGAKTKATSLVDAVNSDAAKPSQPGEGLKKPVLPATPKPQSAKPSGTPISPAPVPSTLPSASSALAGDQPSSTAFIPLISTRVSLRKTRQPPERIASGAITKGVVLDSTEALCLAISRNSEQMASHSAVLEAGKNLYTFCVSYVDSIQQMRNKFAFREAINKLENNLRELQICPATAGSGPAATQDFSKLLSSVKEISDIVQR
Fibroblast growth factor receptor 4 (Homo sapiens), sequence (P22455 22-802 limits assumed): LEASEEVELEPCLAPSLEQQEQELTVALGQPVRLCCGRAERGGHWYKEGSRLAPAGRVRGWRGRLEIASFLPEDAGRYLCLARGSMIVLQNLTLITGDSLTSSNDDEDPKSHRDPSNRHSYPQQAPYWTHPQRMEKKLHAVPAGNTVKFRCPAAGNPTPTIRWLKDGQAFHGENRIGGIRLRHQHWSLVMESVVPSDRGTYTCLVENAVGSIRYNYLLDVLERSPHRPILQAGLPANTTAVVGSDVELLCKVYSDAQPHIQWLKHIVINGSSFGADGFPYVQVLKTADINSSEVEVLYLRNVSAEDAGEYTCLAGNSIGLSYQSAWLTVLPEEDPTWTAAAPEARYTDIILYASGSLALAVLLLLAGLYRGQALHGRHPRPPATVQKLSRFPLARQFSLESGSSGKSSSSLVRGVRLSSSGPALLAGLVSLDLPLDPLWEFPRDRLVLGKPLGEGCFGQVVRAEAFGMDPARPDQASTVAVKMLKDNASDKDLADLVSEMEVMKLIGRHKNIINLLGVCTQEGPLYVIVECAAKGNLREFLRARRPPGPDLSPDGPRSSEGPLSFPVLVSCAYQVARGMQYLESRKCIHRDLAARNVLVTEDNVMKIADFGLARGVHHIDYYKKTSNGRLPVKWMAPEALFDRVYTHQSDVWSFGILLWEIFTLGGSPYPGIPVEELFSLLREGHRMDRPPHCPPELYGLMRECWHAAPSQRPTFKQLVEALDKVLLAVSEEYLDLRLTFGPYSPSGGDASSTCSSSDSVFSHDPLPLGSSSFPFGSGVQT

Cc1ccc(C(=O)Nc2cccc(C(F)(F)F)c2)cc1-c1ccc2c(-c3cnn(C4CC4)c3)n[nH]c2c1
inhibition [1]: 100% | inhibition [2]: 18.1% | inhibition [3]: 72.4% | inhibition [4]: 13.1% | inhibition [5]: -2.8% | inhibition [6]: Dose-dependent effect | IC50 (NCI-H716): 31.8 nM
